# Sampled rows, rich in hits. Any-hit rate of the full collection: about 27%.
# CYP2C19 activ = activators of human cytochrome P450 2C19 | activation factor at 5 µM | 96,000 tested, under 10 active | AID 1025 | P33261 | recombinant CYP2C19, luciferin-H EGE luminescence; stronger effect = higher value; 0 = fully inhibited enzyme, 1 = untreated enzyme;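 active = activation factor of at least 2 at 5 µM in the primary screen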;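 also: 0 = wells with 2.5 mM tranylcypromine and 1 = vehicle-only wells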
# CYP2C9 inh = inhibitors of human CYP2C9. P11712. CYP2C9 Supersomes, luciferin-H conversion, luminescence. inhibition, % at 5 µM. 96,000 tested, 20% active. AID 777;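 active = blocking of liver enzyme CYP2C9 beyond about 50% at 5 µM, limit read from the data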
# Target sequence (P11712 whole entry, looked up): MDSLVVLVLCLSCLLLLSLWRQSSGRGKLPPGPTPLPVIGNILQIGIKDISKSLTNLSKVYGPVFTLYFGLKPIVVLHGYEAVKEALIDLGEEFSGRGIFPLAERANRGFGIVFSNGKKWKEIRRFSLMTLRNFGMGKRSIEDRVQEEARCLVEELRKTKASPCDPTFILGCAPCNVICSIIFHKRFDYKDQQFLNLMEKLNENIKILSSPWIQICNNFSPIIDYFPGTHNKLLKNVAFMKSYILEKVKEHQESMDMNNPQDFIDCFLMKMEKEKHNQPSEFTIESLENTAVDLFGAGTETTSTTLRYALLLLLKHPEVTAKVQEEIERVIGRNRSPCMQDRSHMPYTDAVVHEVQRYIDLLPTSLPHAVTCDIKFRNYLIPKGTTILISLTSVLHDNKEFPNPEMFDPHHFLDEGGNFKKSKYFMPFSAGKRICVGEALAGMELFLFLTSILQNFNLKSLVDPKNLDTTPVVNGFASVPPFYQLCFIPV
# Rev-RRE block = HIV Rev-RRE protein-RNA interaction inhibition. inhibition, % at 8 µM. P05866. 97,000 tested, 0.79% active. AID 704. Rev peptide-RRE RNA binding, FRET;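 active = inhibition above the screen-wide mean plus 3 SD, cut at about 35% in these data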;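 also: 0% = median DMSO wells and 100% = median Neomycin B control wells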
#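 Probe or stimulus: fluorescein-Rev peptide as binding partner; assay system: Cy5-tagged RRE RNA duplex with fluorescein-tagged Rev peptide; timing: 5 min compound–RNA preincubation, then 15 min with peptide, 25 °C; medium: HEPES pH 7.5 buffer with KCl, MgCl2, NaCl and EDTA; signal: fluorescein-to-Cy5 FRET, 480 nm excitation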
# CYP2C9 activ = increases human cytochrome P450 2C9 activity. 96,000 tested, 1.4% active. activation factor at 5 µM. recombinant CYP2C9, luciferin-H conversion, luminescence; stronger effect = higher value; factor 1 = untreated enzyme, 0 = blocked;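 active = activation factor of 2 or more for CYP2C9 at a 5 µM dose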;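 also: 0 = sulfaphenazole-blocked wells and 1 = vehicle-only wells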
# Cav32 inh = inhibitors of human Cav3.2 T-type calcium channel | B-score at 10 µM | 100,000 tested, 4% active | Cav3.2-expressing cells, Fluo-4 calcium fluorescence FDSS; stronger effect = lower value | O95180;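 active = single-dose well whose peak fluorescence ratio is a statistical outlier from its plate by either plate-standardised score or position-corrected B-score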
# CYP2C19 inh = inhibitors of human CYP2C19; P33261; CYP2C19 Supersomes, luciferin-H EGE luminescence, 30 min; inhibition, % at 5 µM; 96,000 tested, 21% active; AID 778;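 active = CYP2C19 inhibition above a set limit at 5 µM in the primary screen, cut at about 50% in these data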;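 also: plate controls were negative control wells for no effect and 2.5 mM tranylcypromine positive control for full effect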
# * hit, by the source's call; · = not tested or not shown.
SMILES,CYP2C19 activ,CYP2C9 inh,Rev-RRE block,CYP2C9 activ,Cav32 inh,CYP2C19 inh
CCN(CC(=O)NCc1ccccn1)S(=O)(=O)c1ccc(Cl)cc1,0.6,5.4,8.3,0.9,1.6,40.3
Cc1cc(C)nc(SCCn2c(N3CCCCC3)nc3c2c(=O)n(C)c(=O)n3C)n1,1.1,11.4,3.0,0.9,0.638,-10.1
Cc1c(NC(=O)C2C3C=CC(C3)C2C(=O)O)c(=O)n(-c2ccccc2)n1C (stereo unspecified),0.9,10.6,10.2,0.9,0.717,5.0
COc1ccccc1NC(=O)c1ccccc1SC,1,-283.9,0.9,3.8*,-0.164,4.9
CCOC(=O)CSc1nnc(CNC(=O)c2ccc(OC)cc2)n1Cc1ccccc1,0.7,9.1,-2.1,0.9,-0.0254,30.7
CCN(CC)S(=O)(=O)c1cc(C(=O)Nc2cc(Cl)ccc2N2CCN(C)CC2)ccc1Cl,0.8,39.3,12.5,0.6,-7.65*,16.3
CN(c1ccccc1)S(=O)(=O)c1ccc(NC(=S)Nc2ccccc2)cc1,0.8,60.1*,5.2,0.4,-0.142,17.2
O=C(c1coc2ccc(O)c(CN3CCOCC3)c12)C1CC1,0.7,11.9,-1.8,0.9,-0.754,27.8
COc1ccc(C(=O)Nc2nnc(-c3ccco3)s2)cc1,0.5,16.9,7.2,0.8,-0.299,54.3*
COc1ccc(-n2c(=O)cc(N3CC(C)OC(C)C3)[nH]c2=O)cc1 (stereo unspecified),0.9,5.6,4.0,0.9,0.457,5.6
COc1ccc(NS(=O)(=O)c2ccc(C)c(C(=O)O)c2)cc1,1,8.9,0.3,0.9,0.267,-4.5
COc1ccc([C@H]2/C=C\CN(C(=O)C3CC3)[C@@H](C)C(=O)N2Cc2ccc(F)cc2)cc1,·,·,·,·,-0.632,·
O=C(CN1C(=O)CSc2ccccc21)NC1CCCC1,0.8,-126.9,6.7,2.3*,·,15.1
CCOC(=O)C1=C(C)N(CCCC(=O)O)C(=O)NC1C(CC)CC (stereo unspecified),·,·,·,·,0.325,·
Cc1cccc(N2CSC3=C(C#N)C(c4ccc(C)o4)CC(=O)N3C2)c1 (stereo unspecified),0.6,85.9*,8.2,0.1,-0.323,42.5
COc1cccc(N(C(=O)Cn2nnc(-c3ccc(C)cc3)n2)C(C(=O)NC(C)(C)C)c2c[nH]c3ccccc23)c1 (stereo unspecified),0.6,87.6*,1.5,0.1,-5.61*,40.4
CCc1nnc(NC(=O)CSc2nnc(C)n2Cc2ccccc2)s1,·,·,1.6,·,0.742,·
O=C(O)c1oc2ccc(Br)cc2c1-n1cccc1,1.1,-4.3,9.1,1,-0.491,-10.4
COC(=O)c1[nH]c2ccccc2c1NC(=O)CNC1CCCCC1,1.1,-17.3,7.3,1.2,0.654,-10.7
Cc1ccc(NC(=O)CS(=O)CC(=O)N(CC(=O)NC2CCCC2)c2cccc(C)c2C)cc1 (stereo unspecified),1,48.2,-0.5,0.5,-2.76,-0.7
CCOC(=O)N1CCN(Cc2nc(N)nc(Nc3ccc(Oc4ccccc4)cc3)n2)CC1,0.7,80.7*,6.8,0.2,-1.19,28.5
O=C(NCCC1=CCCCC1)c1ccc(Cl)c(S(=O)(=O)N2CCOCC2)c1,0.5,59.8*,4.3,0.4,-0.00271,50.9*
COCCNC(=O)CN1CCC(n2c(C)nc3cc(C(F)(F)F)ccc32)CC1,0.8,3.7,·,1,2.11,16.3
Cc1cccc(NC(=O)c2nc(-c3ccccc3)n(-c3ccccc3)n2)c1C,0.8,31.7,15.7,0.7,-6.63*,20.2
CC1CCCCC1NC(=O)CSc1nnc(COc2ccccc2Cl)o1 (stereo unspecified),0.8,-9.5,9.2,1.1,-0.597,21.0
CC(/C=N/n1c(-c2ccccc2)n[nH]c1=S)=C\c1ccco1,1,11.7,-0.8,0.9,0.043,-3.2
COc1cccc(C(=O)/C=C/Nc2ccc(S(=O)(=O)Nc3cccc(C(C)=O)c3)cc2)c1,0.7,77.7*,-0.3,0.2,·,34.1
CCOC(=O)C(NC(=O)CC)(N1CCc2ccccc2C1)C(F)(F)F (stereo unspecified),0.8,55.8*,-2.0,0.4,0.0675,21.8
COC(=O)c1cccc(S(=O)(=O)N(Cc2ccco2)Cc2cc3ccc(OC)cc3[nH]c2=O)c1,0.8,51.5*,5.4,0.5,-0.153,19.4
